Assay outcomes (PubChem BioAssay)
Sampled rows, rich in hits. Any-hit rate of the full collection: about 11%.
RORA act – RORA (human) activation | AID 560 | activation, % at 10 µM | CHO-K1 Gal4-RORA LBD luciferase reporter, luminescence; percent increase over mock-subtracted basal signal | 1.5% of 65,000 active;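 active = activation above the mean of all tested compounds plus 3 SD, cut at about 49% in these data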
mHtt clearance – compounds clearing mutant huntingtin protein. 0.42% of 47,000 active. HeLa Exon1htt(103Q)mCFP, aggregate imaging; zero = plate's median compound well. inhibition, % at 1.5 µM. AID 853;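 active = inhibition of aggregate fluorescence above about 70%, also judged a hit by eye on the cell image, limit read from the data, passing the limit was not always enough; inconclusive = no rule stated for this call; inactive = not judged a hit on image review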;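 also: cells exposed to compound for three days before fixation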
M1 ag – activates the M1 muscarinic receptor; 3% of 64,000 active; B-score at 10 µM; AID 626; CHO-M1 cells, Fluo-4 calcium fluorescence, agonist mode; active compounds read high;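 active = fluorescence rise, raw or as B-score row- and column-corrected plate score, outside the 99.7% band of its plate's samples, either direction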
M1 antag – M1 muscarinic receptor (rat) antagonism; B-score at 10 µM; 3.4% of 64,000 active; CHO-M1 cells, Fluo-4 calcium, ACh EC80 antagonist mode; active compounds read low; AID 628;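 active = calcium fluorescence response, raw or row-and-column corrected B-score, differing from the plate sample mean either way at a set confidence level, mostly lower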
SF1 activator – activators of human nuclear receptor SF-1. CHO-K1 Gal4-SF-1 LBD luciferase reporter; % increase over DMSO SF-1-specific signal. activation, % at 10 µM. 1.9% of 65,000 active;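 active = activation above the mean activation of all tested compounds plus 3 SD, cut at about 50% in these data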
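Assay system – CHO-K1 cells with Gal4–hSF-1 LBD chimera plus Gal4-driven luciferase · Quantity – 4,000 cells per well · Times – compound added 1 h post-seeding, 20 h exposure at 37 °C, 5% CO2 · Measured by – luciferase light emission · Benchmarks – DMSO and mock-transfected background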
D1 allo mod – allosteric modulators of human D1 dopamine receptor; HEK293 D1, CRE-luciferase, dopamine EC30 potentiation; actives deviate in either direction; B-score at 10 µM; 5.9% of 58,000 active; AID 641;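 active = luminescence count or its row- and column-corrected plate score outside the 99.7% band of the plate's sample wells, on either side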
Target sequence (P21728 whole entry, looked up): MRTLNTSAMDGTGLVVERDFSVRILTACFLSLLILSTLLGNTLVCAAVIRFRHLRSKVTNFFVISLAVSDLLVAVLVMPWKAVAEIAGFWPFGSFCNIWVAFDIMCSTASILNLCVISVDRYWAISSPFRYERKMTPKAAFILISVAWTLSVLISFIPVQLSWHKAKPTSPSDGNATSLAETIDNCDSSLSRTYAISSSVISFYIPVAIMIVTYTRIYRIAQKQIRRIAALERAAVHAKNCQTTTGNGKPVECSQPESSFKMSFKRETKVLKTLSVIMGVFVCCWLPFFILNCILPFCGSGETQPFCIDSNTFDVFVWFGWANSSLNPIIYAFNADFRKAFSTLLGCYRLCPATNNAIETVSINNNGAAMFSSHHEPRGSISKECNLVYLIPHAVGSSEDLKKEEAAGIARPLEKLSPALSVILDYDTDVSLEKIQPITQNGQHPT
Each line names hits and unclear results; the compound was inactive in the other large screens.

CC(=O)c1c(C)oc(C)c1CSCc1ccc(C(=O)O)o1	D1 allo mod -8.1
Cc1ccc(C(=O)Nc2ncc(Cc3ccc(F)cc3)s2)o1	SF1 activator 119
Clc1ccc2nc(N3CCN(c4ccccc4)CC3)sc2c1	SF1 activator 71.6 (no result: M1 ag, M1 antag, D1 allo mod)
CCOc1ccc(NC(=O)CSc2nnc(C)n2CCCOC)cc1	none
CCOC(=O)c1[nH]c2ccccc2c1NC(=O)C1CCCC1	D1 allo mod 6.86 (no result: mHtt clearance)
CC(C)CCn1cnc2c1c(=O)n(C)c(=O)n2C	mHtt clearance 73.0
COc1ccc(NC(C)=O)cc1NC(=O)CN1CCN(CC(=O)Nc2ccc(Cl)cc2)CC1	none (no result: mHtt clearance)
CCOC(=O)c1cnc2cc3c(cn2c1=O)CCCC3	SF1 activator 86.5
N#CC1=C(N)N(c2ccccc2)C(c2ccccc2)C1(C#N)C#N (configuration not stated)	none (no result: mHtt clearance)
COC(=O)c1c(NC(=O)c2ccc(C)o2)sc2c1CCCCC2	SF1 activator 52 (no result: mHtt clearance, M1 ag, M1 antag)
CCOc1ccccc1NC(=O)C1CCN(c2ccc(S(=O)(=O)N3CCCC3)cc2)CC1	mHtt clearance 71.9
COc1cccc(NC2=NC3(CCCCC3)N=C(N)N2)c1	D1 allo mod -2.73 (no result: mHtt clearance)
CN(C)C(=O)CSc1nnc(CCN)o1	none (no result: D1 allo mod)
CCOC(=O)CCn1nc(-c2ccc(Cl)cc2)cc1N	mHtt clearance inconclusive, SF1 activator 70
Cc1ccnc2nc(C(=O)N3CCN(S(=O)(=O)c4ccccc4)CC3)nn12	none
O=C(OCCCCN1C(=O)c2ccccc2C1=O)c1ccc(S(=O)(=O)N2CCCC2)cc1	none (no result: mHtt clearance)
O=c1[nH]c(NCc2ccco2)nnc1Cc1ccccc1Cl	none (no result: mHtt clearance)
O=C(Nc1nc2ccc(F)cc2s1)C1CCCO1 (configuration not stated)	none (no result: RORA act, M1 ag, M1 antag, SF1 activator, D1 allo mod)
Cc1cccc2nc(=S)n(C(=O)c3ccco3)n12	RORA act 56
COC(=O)c1ccc2c(=O)n3c(nc2c1)SCC(c1ccccc1)=N3	none
Cc1cc(C)c2c(n1)nn1c(N3CCN(c4ccccn4)CC3)cc(C)nc21	none (no result: mHtt clearance)
Cc1ccc(NC(=O)c2c(O)c3ccccc3n(C)c2=O)nc1	none (no result: mHtt clearance)
COCCNC(=O)c1ccccc1NC(=O)COc1ccccc1	M1 antag 2.09 (no result: mHtt clearance)
CCCC(c1nnnn1Cc1ccc(OC)cc1)N1CCN(c2ccccc2OC)CC1 (configuration not stated)	none (no result: mHtt clearance)
COc1ccc(S(=O)(=O)N2Cc3ccccc3CC2C(=O)Nc2nccs2)cc1OC (configuration not stated)	SF1 activator 71
CCOC(=O)Cn1nc(-c2ccccc2)nc1-c1ccccc1	D1 allo mod -3.52
CCOC(=O)CSc1nc2ccccc2c(=O)n1NC(=O)c1ccccc1	SF1 activator 56.0 (no result: mHtt clearance)
O=S(=O)(NCc1ccccc1)c1cnc[nH]1	none
COc1ccccc1NC(=O)c1sc2nc(-c3ccco3)ccc2c1N	none
O=C(c1ccccc1)c1c[nH]c2cc3c(cc2c1=O)OCO3	none
COc1ccc(C(=O)Nc2ccc(Cl)c(Cl)c2)c(OC)n1	RORA act 52.4 (no result: mHtt clearance)
O=C(Cn1nc(-c2ccccc2)nc1-c1ccccc1)OC1CCCCC1	none (no result: RORA act, M1 ag, M1 antag, SF1 activator, D1 allo mod)
CC1CN(C(=O)CN2C(=O)c3ccccc3S2(=O)=O)CC(C)O1 (configuration not stated)	none
CCSc1nc(-c2cccs2)nc2c1c(=O)n(C)c(=O)n2C	none (no result: mHtt clearance)
COc1ccc(N(CC(=O)Nc2cccc(SC)c2)S(C)(=O)=O)cc1	none (no result: mHtt clearance)
O=c1c2cccc3c(N4CCOCC4)ccc(c32)c2nc3ccccc3n12	M1 ag 7.17 (no result: mHtt clearance)
CC1(C)CC(=O)C(C(c2cccnc2)C2C(=O)CC(C)(C)CC2=O)C(=O)C1	D1 allo mod -5.51
CCOc1ccccc1NC(=O)C1CCN(S(=O)(=O)c2ccc(OC)c(OC)c2)CC1	none (no result: mHtt clearance)
Cn1c(=O)[nH]c(=O)c2c1nc(N1CCOCC1)n2CCSc1nc2ccccc2[nH]1	none (no result: RORA act, M1 ag, M1 antag, SF1 activator, D1 allo mod)
CCOc1ccccc1NC(=O)CC1Nc2ccccc2NC1=O (configuration not stated)	none (no result: mHtt clearance)
Cc1c(C#N)c2ncn(Cc3ccccc3)c(=O)c2n1-c1ccccc1	D1 allo mod 13.3
CCCCN1C(=O)C(NC(=O)c2cccnc2)(C(F)(F)F)C2=C1CC(C)(C)CC2=O (configuration not stated)	none (no result: RORA act, M1 ag, M1 antag, SF1 activator, D1 allo mod)
Cc1cc(Nc2ccccc2N2CCOCC2)n2ncnc2n1	none
Cc1cccc(-n2nnc(C(=O)NCc3ccccn3)c2N)c1	none
COc1ccccc1NS(=O)(=O)c1cc(Cl)ccc1OC	none (no result: mHtt clearance)
Cc1c(-n2c(CN3C(=O)c4ccccc4C3=O)nc3ccccc3c2=O)c(=O)n(-c2ccccc2)n1C	M1 antag 1.51 (no result: mHtt clearance)
COc1cccc(NC(=O)CC2(CC(=O)O)CCCC2)c1	none
CC(C)OCCCNC(=O)Cn1nc(-c2ccccc2)ccc1=O	none (no result: mHtt clearance)
COc1ccc(OC)c(NC(=O)CSc2nnc(CNC(=O)COc3ccc(Cl)cc3)o2)c1	none
CCOC(=O)C1CCCN(c2c(NCC3CCCN3CC)c(=O)c2=O)C1 (configuration not stated)	none (no result: mHtt clearance)
CCCC(=O)Nc1ccc2oc(-c3ccc(OC)c(Br)c3)nc2c1	RORA act 79.6, SF1 activator 62.1, D1 allo mod -2.59 (no result: mHtt clearance)
CN(C(=O)c1ccccn1)c1nnc(-c2cnccn2)s1	SF1 activator 69.9
O=C1NCCc2c1[nH]c1ccccc21	none (no result: RORA act, M1 ag, M1 antag, SF1 activator, D1 allo mod)
O=C(Nc1ccccc1)N1CC=C(c2ccccc2)CC1	RORA act 49.2, SF1 activator 87.2 (no result: mHtt clearance)
COC(=O)c1c(NC(=O)Cc2cccs2)sc2c1CCCC2	D1 allo mod 2.7
O=C(Nc1cnn(Cc2ccc(Cl)cc2)c1)c1cnccn1	none (no result: D1 allo mod)
O=C(O)c1cc2nc3c(c(C(F)(F)F)n2n1)CCc1ccccc1-3	D1 allo mod -4.49
CCOCCCNC(=O)C(c1ccc(C)cc1)N(Cc1ccc2c(c1)OCO2)C(=O)c1cnccn1 (configuration not stated)	none (no result: mHtt clearance)
COc1ccc(C(=O)Nc2nc3cc(OC)c(OC)cc3c(=O)[nH]2)cc1	M1 antag 10.3 (no result: mHtt clearance)
CC(=O)c1cccc(NC(=O)NC2CCCCC2)c1	none
O=C(CC1(O)C(=O)N(Cc2ccc3c(c2)OCO3)c2ccccc21)c1ccccc1 (configuration not stated)	none (no result: mHtt clearance)
CCc1ccc(NC(=O)c2cc(C(C)C)on2)cc1	RORA act 61.9
O=c1c2c(nc3cc(-c4ccc(F)cc4)[nH]n13)CCCC2	D1 allo mod -5.29 (no result: mHtt clearance)
COC(=O)c1cccc(NC(=O)c2cc3sccc3n2C)c1	SF1 activator 67 (no result: mHtt clearance)
OC12CCCCC1C(c1ccc3c(c1)OCO3)N(Cc1ccccc1F)CC2 (configuration not stated)	mHtt clearance 72.9
c1ccn(-c2ccc(N3CCOCC3)cc2)c1	none (no result: RORA act, M1 ag, M1 antag, SF1 activator, D1 allo mod)
CN(C)C(=O)NC(Nc1ccc(Cl)cc1Cl)C(Cl)(Cl)Cl (configuration not stated)	none (no result: RORA act, M1 ag, M1 antag, SF1 activator, D1 allo mod)
